Activity calls are given as the source filed them. The rule behind the calls is not given here.
Key:
[1] = target: T1, Peroxisome proliferator-activated receptor delta (Homo sapiens, UniProt Q03181); test: Inhibition of GAL4-fused human PPARdelta transcriptional activity expressed in CHOK1 cells after 2 days by luciferase reporter gene assay; type: cell-based
T1 sequence (Q03181 whole entry): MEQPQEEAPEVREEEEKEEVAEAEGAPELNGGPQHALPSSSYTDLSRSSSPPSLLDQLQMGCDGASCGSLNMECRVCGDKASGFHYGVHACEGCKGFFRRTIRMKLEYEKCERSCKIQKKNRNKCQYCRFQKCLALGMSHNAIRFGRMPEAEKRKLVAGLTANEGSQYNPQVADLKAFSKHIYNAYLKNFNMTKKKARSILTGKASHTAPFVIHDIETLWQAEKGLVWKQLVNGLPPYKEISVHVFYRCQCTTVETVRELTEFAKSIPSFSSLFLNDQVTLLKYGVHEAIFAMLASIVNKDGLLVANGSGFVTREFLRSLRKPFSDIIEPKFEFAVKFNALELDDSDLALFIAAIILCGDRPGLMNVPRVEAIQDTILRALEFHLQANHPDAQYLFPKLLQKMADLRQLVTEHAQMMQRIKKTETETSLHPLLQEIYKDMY

Retinoid X receptor = target: T2, Retinoid X receptor (Homo sapiens, UniProt P28702+P48443+P19793); test: Inhibition of GAL4-fused human RXR transcriptional activity expressed in CHOK1 cells after 2 days by luciferase reporter gene assay; type: cell-based
T2 sequence (P28702 whole entry): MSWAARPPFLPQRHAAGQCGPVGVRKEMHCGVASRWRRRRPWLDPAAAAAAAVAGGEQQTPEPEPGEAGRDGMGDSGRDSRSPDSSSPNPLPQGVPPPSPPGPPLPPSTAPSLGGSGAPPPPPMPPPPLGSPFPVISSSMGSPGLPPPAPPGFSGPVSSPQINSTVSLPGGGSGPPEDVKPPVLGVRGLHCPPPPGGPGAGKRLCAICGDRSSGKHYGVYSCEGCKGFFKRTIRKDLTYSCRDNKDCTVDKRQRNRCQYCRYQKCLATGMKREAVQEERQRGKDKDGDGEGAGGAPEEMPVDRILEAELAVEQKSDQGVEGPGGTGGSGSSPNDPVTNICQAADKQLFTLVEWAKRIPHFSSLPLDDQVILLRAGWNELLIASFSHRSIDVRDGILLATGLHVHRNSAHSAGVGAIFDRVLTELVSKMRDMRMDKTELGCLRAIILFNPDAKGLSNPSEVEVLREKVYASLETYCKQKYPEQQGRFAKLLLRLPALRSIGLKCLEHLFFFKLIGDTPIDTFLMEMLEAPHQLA
T2 sequence (P48443 whole entry): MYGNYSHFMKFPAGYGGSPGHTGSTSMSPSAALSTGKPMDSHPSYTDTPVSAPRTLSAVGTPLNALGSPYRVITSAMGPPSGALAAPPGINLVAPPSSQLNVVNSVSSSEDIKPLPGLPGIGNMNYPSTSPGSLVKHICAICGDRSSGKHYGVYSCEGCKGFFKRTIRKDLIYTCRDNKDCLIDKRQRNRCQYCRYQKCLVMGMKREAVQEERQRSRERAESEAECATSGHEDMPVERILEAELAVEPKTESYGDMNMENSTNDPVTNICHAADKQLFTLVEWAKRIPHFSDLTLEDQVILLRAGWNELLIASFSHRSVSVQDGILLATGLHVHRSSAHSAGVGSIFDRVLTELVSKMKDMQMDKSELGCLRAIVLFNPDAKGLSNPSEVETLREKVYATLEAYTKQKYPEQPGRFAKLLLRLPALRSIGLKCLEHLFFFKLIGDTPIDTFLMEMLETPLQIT
T2 sequence (P19793 whole entry): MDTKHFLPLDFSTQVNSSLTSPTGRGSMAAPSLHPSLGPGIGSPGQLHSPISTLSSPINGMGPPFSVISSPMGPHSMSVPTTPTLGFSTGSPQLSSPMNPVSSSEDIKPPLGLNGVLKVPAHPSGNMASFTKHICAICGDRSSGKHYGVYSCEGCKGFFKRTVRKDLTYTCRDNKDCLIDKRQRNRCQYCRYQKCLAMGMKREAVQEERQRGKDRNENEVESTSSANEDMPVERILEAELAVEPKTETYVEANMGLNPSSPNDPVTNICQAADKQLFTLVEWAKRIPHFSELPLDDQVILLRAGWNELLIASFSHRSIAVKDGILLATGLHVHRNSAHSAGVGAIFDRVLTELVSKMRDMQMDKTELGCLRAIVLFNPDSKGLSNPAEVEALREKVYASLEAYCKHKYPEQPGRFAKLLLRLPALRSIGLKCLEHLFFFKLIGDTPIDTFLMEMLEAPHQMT

[2] = MRT in CD(SD) rat at 3 mg/kg, po; type: ADME, organism-based; settings: in vivo
Cytochrome P450 2D6 = Cytochrome P450 2D6 (Homo sapiens, UniProt P10635); test: Time-dependent inhibition of human CYP2D6; type: ADME
Mus musculus [3] = test: Anti-inflammatory activity in C57BL/6 mouse model of IL23-induced dermatitis assessed as inhibition of ear swelling at 3 to 30 mg/kg, po administered once daily from day 1 to 11 and measured on days 1, 5, 8, 10, 12 post dose; type: functional, organism-based
In short: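 IL-23 dermatitis: 250 ng recombinant mouse IL-23 in 20 μL PBS with 0.1% BSA injected intradermally into left ear of anesthetized mice on days 1, 3, 5, 8 and 10. Oral dosing at 3 and 30 mg/kg (vehicle 0.5% MC, 10 mL/kg) daily days 1–11. Left ear thickness measured by digital gauge on days 1, 5, 8, 10, 12; change from day 1 baseline.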

Cytochrome P450 3A4 [4] = target: T3, Cytochrome P450 3A4 (Homo sapiens, UniProt P08684); test: Time-dependent inhibition of human CYP3A4 using midazolam as substrate; type: ADME
Mus musculus [5] = test: Anti-inflammatory activity in orally dosed C57BL/6 mouse model of MOG (35 to 55 residues)/pertussis toxin/anti-CD3 antibody-induced experimental allergic encephalomyelitis assessed as inhibition of IL17 production measured 8 hrs after post dose by ELISA; type: functional
In short: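 Female C57BL/6 mice immunized subcutaneously at two back sites (75 μg MOG35–55 per site; peptide at 3 mg/mL in D-PBS emulsified 1:1 with complete Freund's adjuvant), plus intraperitoneal pertussis toxin 0.2 μg on days 1 and 3. Day 5: anti-CD3 1 μg i.v. Oral dosing 3 h or 8 h before anti-CD3, 5 mice/group. Blood taken 2 h post-anti-CD3; plasma IL-17A measured by ELISA.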

Cytochrome P450 3A4 [6] = target: T3, Cytochrome P450 3A4; test: Time-dependent inhibition of human CYP3A4 using testosterone as substrate; type: ADME
[7] = Volume of distribution at steady state in CD(SD) rat at 1 mg/kg, iv; type: ADME, organism-based; settings: in vivo, read-out: Vdss

T3 sequence (P08684 whole entry, the tested form may be a part): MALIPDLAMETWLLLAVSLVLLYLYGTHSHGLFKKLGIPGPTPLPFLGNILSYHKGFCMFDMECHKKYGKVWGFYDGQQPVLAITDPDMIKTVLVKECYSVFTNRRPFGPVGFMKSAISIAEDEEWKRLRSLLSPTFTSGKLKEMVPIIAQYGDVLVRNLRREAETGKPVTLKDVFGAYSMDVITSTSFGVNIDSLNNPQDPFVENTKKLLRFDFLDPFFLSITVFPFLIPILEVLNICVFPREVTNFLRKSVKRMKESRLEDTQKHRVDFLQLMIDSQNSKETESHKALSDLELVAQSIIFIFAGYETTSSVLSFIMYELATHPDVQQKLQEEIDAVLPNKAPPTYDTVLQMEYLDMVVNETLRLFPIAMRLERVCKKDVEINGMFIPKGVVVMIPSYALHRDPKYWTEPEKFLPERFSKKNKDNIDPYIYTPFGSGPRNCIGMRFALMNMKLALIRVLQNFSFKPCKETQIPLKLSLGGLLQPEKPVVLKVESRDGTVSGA
Cytochrome P450 2D6, sequence (P10635 whole entry): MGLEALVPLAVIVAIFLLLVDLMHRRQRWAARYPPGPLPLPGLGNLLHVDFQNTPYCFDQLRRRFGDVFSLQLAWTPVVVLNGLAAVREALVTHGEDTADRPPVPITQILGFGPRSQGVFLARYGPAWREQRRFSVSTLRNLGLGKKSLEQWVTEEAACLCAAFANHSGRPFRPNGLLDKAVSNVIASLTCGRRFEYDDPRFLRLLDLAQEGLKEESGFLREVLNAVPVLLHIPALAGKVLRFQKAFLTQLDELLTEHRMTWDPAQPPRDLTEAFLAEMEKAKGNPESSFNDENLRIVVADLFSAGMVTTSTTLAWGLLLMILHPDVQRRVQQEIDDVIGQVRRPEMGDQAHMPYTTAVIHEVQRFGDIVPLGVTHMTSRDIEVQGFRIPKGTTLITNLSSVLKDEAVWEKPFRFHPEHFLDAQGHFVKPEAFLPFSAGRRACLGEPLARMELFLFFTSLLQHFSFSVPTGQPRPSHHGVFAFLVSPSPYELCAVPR

## CC(C)(C)Cc1cc(-c2onc([C@@H](CCC(=O)[O-])CC(=O)Nc3ccc(Cl)cc3Cl)c2C2CC2)no1.[Na+]
[1]
  EC50: > 20 µM
Retinoid X receptor
  EC50: > 20 µM
[2]
  MRT: 4.9 h
Cytochrome P450 2D6
  IC50: > 50 µM
Mus musculus [3]
  Activity: Active
Cytochrome P450 3A4 [4]
  IC50: > 50 µM
Mus musculus [5]
  Activity: Dose-dependent effect
Mus musculus [5]; C57BL/6, po
  ED50: 3 mg/kg
Cytochrome P450 3A4 [6]
  IC50: > 50 µM
[7]
  Vd: 0.76 L/kg

From ChEMBL document CHEMBL4480411, “Discovery of Second Generation RORγ Inhibitors Composed of an Azole Scaffold” (J Med Chem, 2019)
